An excerpt weighted towards active compounds, which were near 2.9% of everything screened.
VIM-2 inhibitor: blocks Pseudomonas aeruginosa VIM-2 metallo-beta-lactamase; purified VIM-2, nitrocefin hydrolysis, epi-absorbance fluorescence; inhibition, % at 5.6 µM; 290,000 tested, 0.89% active;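 active = inhibition above the mean of all tested compounds plus 3 SD, cutoff set per screening run, cut at about 7.5% in these data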;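 note: red hydrolysis product quenches plate fluorescence so inhibitors raise well fluorescence; 0% = enzyme with DMSO and 100% = DMSO without enzyme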
NALP1 inh: inhibitors of NALP1 inflammasome in yeast. S. cerevisiae NALP1/ASC/caspase-1 growth, X-gal OD620, 72 h. inhibition, % at 10 µM. 280,000 tested, 0.61% active. AID 2071; in the data active = inhibition mostly above about 24%, no sharp cut-off; inactive = mostly below about 32%
Mot1-301 SUMO: inhibitors of SUMOylation pathway: yeast Mot1-301 growth rescue. S. cerevisiae Mot1-301 growth rescue, ATP luminescence, 38.5C; percent above DMSO median, 100 means doubled. growth rescue, % at 18.8 µM. 320,000 tested, 1% active;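 active = every valid replicate shows activation above 250% relative to neutral control wells; inactive = the rest, any valid replicate at or below 250%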;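 note: OY570 slx delta 5 strain wells were the positive control but not used for scaling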
NLRP3 yeast inh: NALP3 inhibition in yeast; Yeast reconstituted NLRP3/ASC/caspase-1, beta-gal luminescence, 24 h; 330,000 tested, 0.39% active; inhibition, % at 10 µM; AID 2825;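 active = inhibition of 50% or more; inactive = inhibition below 50%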;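 note: plate controls were induced DMSO wells for no effect and uninduced yeast grown without galactose for full effect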
IMP-1 inh: inhibitors of Pseudomonas aeruginosa IMP-1 metallo-beta-lactamase. purified IMP-1, nitrocefin hydrolysis, epi-absorbance fluorescence. inhibition, % at 5.6 µM. 290,000 tested, 0.45% active;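 active = inhibition above the mean plus 3 SD of all compounds in the same screening run, cut at about 4.5% in these data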;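 note: 0% = IMP-1 with DMSO and 100% = DMSO wells lacking enzyme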
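System: Purified recombinant IMP-1 metallo-beta-lactamase enzyme | Measured by: Fluorescence quenching readout, ex 480/em 530 nm | Replication: Singlicate | Incubation: 15 min preincubation plus 25 min reaction at 25 °C | Evaluation: Percent inhibition from optical density relative to buffer-blank wells | Benchmarks: DMSO with and without IMP-1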
PolyA inhibitor: inhibitors of polyadenylation in S. cerevisiae | S. cerevisiae SKY197-pL101 polyadenylation reporter, beta-gal luminescence; efflux-impaired pdr1/pdr3 knockout yeast; score 100 = 6 SD above DMSO | activity score, % at 12 µM | 300,000 tested, 0.02% active | AID 1875;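 active = lowest replicate activity score at least 50, where 100 means six control SD above control mean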;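 note: yeast exposed to compound for 9 h at 30 °C; higher score means more reporter readthrough which indicates perturbed polyadenylation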
An asterisk follows results filed as active; / = not tested or not shown; + = active, no number.

SMILES	VIM-2 inhibitor	NALP1 inh	Mot1-301 SUMO	NLRP3 yeast inh	IMP-1 inh	PolyA inhibitor
O=C(CSc1c(Cl)cccc1Cl)NC1CCCc2ccccc21 (stereo not drawn)	1.2	35.8	349.2*	12.4	8.0*	-26.7
Nc1nc2ccc(C(=O)Nc3ccccc3)cc2s1	-2.3	11.6	281.8*	12.6	-3.7	6.2
Cc1ccccc1NC(=S)NCCSc1ccc(Cl)cc1	-2.8	0.5	13.5	22.9	49.8*	-7.4
COc1ccccc1COCC(O)CNCCc1ccc(C(F)(F)F)cc1 (stereo not drawn)	-0.5	24.5	-26.3	23.0	-0.4	4.9
Cc1cc(C(=O)NCCC(c2ccccc2)c2ccccc2)c(C)o1	-1.2	40.4*	-0.1	22.8	0.4	-8.9
CC(=O)Nc1ccc(C(=O)COC(=O)CCc2ccccc2)c(F)c1	/	/	5.5	15.8	/	/
CCc1nn(CC(=O)NCCC(C)C)c(=O)c2cc3c(OC)cccc3n12	2.7	12.6	-14.5	15.8	4.4	8.1
Oc1c(Br)cc(Br)cc1/C=N/c1nccs1	/	/	131.3	13.3	/	/
O=C(NCCCNC(=O)c1cc(Cl)ccc1Cl)c1ccco1	-2.8	9.7	72.5	-10.8	-1.0	25.6
CC1(C)CC(=O)C2=C(C1)NC(SCC(=O)Nc1ccccc1)=C(C#N)C2c1ccco1 (stereo not drawn)	-2.5	4.1	18.6	4.0	-7.3	-2.7
CSc1nnc(-c2cc[n+](C)cc2)n1CCO	-3.7	21.5	9.0	1.0	4.9*	-1.9
CSCCC(NC(=O)c1ccco1)C(=O)Nc1ccc(C)cn1 (stereo not drawn)	/	/	-11.8	21.0	/	-6.7
Cc1cc(N2CCC(C)CC2)nc(NCc2ccccc2)n1	-3.2	69.3*	-1.7	8.4	-2.0	-4.7
COc1ccccc1NC(=O)CSc1nnnn1C1CCCCC1	-3.7	-3.4	1.4	26.8	-3.5	6.6
c1ccc2c(CSc3ncnc4nc[nH]c34)cccc2c1	-1.9	-1.0	294.6*	12.1	-3.2	6.3
CC(C)CCNC(=O)C1(O)c2ccccc2NC(=O)N1c1ccc(Cl)cc1 (stereo not drawn)	3.0	17.6	-1.2	0.5	0.6	4.8
Cc1cc(C)c2nc(C)cc(Nc3ccc(C(=O)N(C)C)cc3)c2c1	0.3	1.0	-7.3	-5.1	-4.6	14.9
CCCCn1c(N)c(N(CC(C)C)C(=O)CSCc2c(C)noc2C)c(=O)[nH]c1=O	/	/	10.9	10.1	/	-11.3
COc1cccc(Nc2ccc(-n3ccnc3)nn2)c1	0.8	-2.4	/	-8.6	-3.0	-13.4
CC(=O)N1CCN(Cc2nc3cc(NC(=O)c4ccc(F)cc4)ccc3n2C)CC1	0.7	-8.8	/	3.2	-1.7	15.0
CN(C)CC(CCC(CN(C)C)C(=O)c1ccccc1)C(=O)c1ccccc1 (stereo not drawn)	-2.3	26.3*	/	/	-1.8	-4.4
CC[n+]1c(/C=C/c2ccc(OC)c(OC)c2)ccc2ccccc21	2.2	11.5	41.4	14.9	-0.1	-5.6
C=CCc1cc(/C=C/c2nc(O)c([N+](=O)[O-])c(=O)[nH]2)cc(OC)c1O	-2.4	-3.3	523.3*	5.1	-4.9	-3.3
Cc1cc(C)n2nc(CC#N)c(C#N)c2n1	-1.3	-12.7	-8.7	21.8	-2.1	8.7
CNc1snc(C)c1C(=O)OC(C)C(=O)Nc1ccccc1 (stereo not drawn)	/	/	7.8	18.1	/	/
SMILES	VIM-2 inhibitor	NALP1 inh	Mot1-301 SUMO	NLRP3 yeast inh	IMP-1 inh	PolyA inhibitor
CCc1cccc(Nc2c3c(nc4ncnn24)CCC3)c1	9.9*	0.4	-4.3	4.8	-4.4	6.0
CCC(CC)c1nnc(NC(=O)c2cc(C(=O)OC)cc([N+](=O)[O-])c2)s1	-4.0	33.7	399.8*	16.1	-2.5	18.4
C/C(=N\NC(=O)c1ccncc1)c1cccc(NC(=O)c2ccc(Cl)s2)c1	-3.7	9.9	-8.2	18.1	-3.1	/
O=[N+]([O-])c1cc(NCCO)c(N2CCCCCC2)c2nonc12	-2.5	2.2	-6.9	13.8	-1.2	-15.3
CCCCS(=O)(=O)N1CCCC(C(=O)Nc2ccc3c(c2)CCC3)C1 (stereo not drawn)	0.9	26.9*	23.6	19.2	0.5	20.6
CCn1cc(C(=O)N[C@H](C(=O)NCCCN2CCOCC2)C(C)C)c(=O)c2cc3c(cc21)OCO3	2.8	18.0	9.2	10.9	-0.9	5.2
O=C(Nc1ccc(Nc2ccccc2)cc1)C(Cl)Cl	-0.3	55.5	55.6	33.8	-2.6	1.6
C=CCOn1c(=O)c(-c2cc3ccccc3o2)[n+]([O-])c2ccccc21	-0.6	28.3*	2.9	20.0	-0.5	3.7
O=C(Nc1ccccc1)C1Cc2ccccc2CN1C(=O)c1ccco1 (stereo not drawn)	2.3	-3.6	5.2	14.7	-0.7	-3.1
CC(=O)N(Cc1ccccc1)c1c(N)nc(N)[nH]c1=O	/	/	-8.6	11.9	/	2.5
COc1cccc(C(=O)Oc2ccc(N3C(=O)CCC3=O)c(C)c2)c1	-0.3	34.9*	6.6	15.1	-1.5	-7.5
Cc1cc(=O)n2c3ccccc3n(C)c2n1	10.3*	8.4	-16.7	17.4	0.3	-0.9
Cc1ccc(OCC(O)CNC2CCCC2)c(C)c1 (stereo not drawn)	-1.4	4.1	6.5	16.3	-1.7	-19.6
Cc1cccc(C)c1NC(=O)CN(C)C(=O)Cn1c(=O)cnc2ccccc21	-4.0	29.9*	0.6	4.3	-4.3	9.6
CCCS(=O)(=O)c1nc(S(=O)(=O)c2ccc(C)cc2)c(NCCCN2CCCC2=O)s1	0.3	9.6	-4.9	-7.7	-4.3	-2.0
COc1ccccc1N1CCc2c(C)nc3c(OC)cccc3c21	12.0*	32.6	-9.1	1.5	-2.3	6.1
Cc1noc(C)c1NC(=O)N(C)C[C@H]1Oc2ccc(NC(=O)Nc3ccccc3)cc2C(=O)N([C@H](C)CO)C[C@@H]1C	/	/	-4.9	12.1	/	/
CCOC(=O)C1(Cc2cccc(Cl)c2)CCCN(C(=O)c2c(CC)noc2C)C1 (stereo not drawn)	0.6	-17.9	46.5	13.5	-2.0	-1.1
Cc1ccc2cc3cc(C(=O)NCCCN4CC(C)CC(C)C4)oc3nc2c1 (stereo not drawn)	10.3*	24.8	6.4	-11.4	-2.0	14.3
COC(=O)c1cc(NS(=O)(=O)c2ccc(C(C)C)cc2)ccc1N1CCOCC1	0.5	/	313.9*	14.1	-0.3	-3.6
CCOc1ccc(CNC(=S)Nc2ccccc2)cc1Cl	-1.2	-13.2	-12.2	9.1	6.3*	4.8
COc1ccc(-n2c(SC(C)C(=O)Nc3ccc(NC(C)=O)cc3)nc3ccccc3c2=O)cc1OC (stereo not drawn)	-1.8	3.3	-13.4	0.0	-2.2	-17.8
Clc1cc(Br)ccc1OCCOCCN1CCCC1	-2.2	-5.8	71.1	26.4	-2.4	9.5
C=CC[C@]12CCc3ccccc3C1N(c1ccc(C(=O)OCC)cc1)C2=O (stereo partly drawn)	/	/	0.0	23.7	/	/
COc1ccc(OC)c(Nc2nc(NCCO)c3ccccc3n2)c1	1.7	19.8	-4.2	21.8	-1.5	67.0*
CCN(Cc1ccccc1)C(=O)c1cc2c(=O)oc3ccc(C)cc3c2s1	0.8	42.3*	5.1	24.5	-3.9	-19.6
CC(=O)N(C1=C(Cl)C(=O)c2ccccc2C1=O)C1CCCCC1	0.2	66.2*	17.3	17.8	-2.0	-5.7

Assay outcomes from PubChem BioAssay.
